Compound activity (PubChem)
OX1R antag-1: antagonists of human orexin 1 receptor (OX1R). O43613. OX1R-expressing cells, FRET antagonist read-out. inhibition, % at 6.6 µM. 1.8% of 330,000 active; in the data active = inhibition mostly above about 38%, no sharp cut-off; inactive = mostly below about 40%;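 note: 0% = agonist challenge alone and 100% = reference antagonist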
Target sequence (O43613 whole entry, looked up): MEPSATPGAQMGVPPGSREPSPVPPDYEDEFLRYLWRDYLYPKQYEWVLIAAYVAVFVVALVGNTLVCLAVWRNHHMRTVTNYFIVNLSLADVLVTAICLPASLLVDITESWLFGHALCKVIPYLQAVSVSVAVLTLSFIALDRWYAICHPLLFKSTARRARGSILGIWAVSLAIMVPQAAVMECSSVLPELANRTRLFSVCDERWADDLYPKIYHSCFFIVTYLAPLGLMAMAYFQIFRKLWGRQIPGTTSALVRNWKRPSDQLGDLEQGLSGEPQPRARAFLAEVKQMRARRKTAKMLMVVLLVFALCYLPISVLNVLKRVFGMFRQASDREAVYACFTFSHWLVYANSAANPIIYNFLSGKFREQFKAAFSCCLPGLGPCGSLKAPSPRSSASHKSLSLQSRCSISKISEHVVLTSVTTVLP
TAAR1 ag: agonists of human TAAR1; activation, % at 3 µM; 0.99% of 360,000 active; CHO RD-HGA16 TAAR1, Fluo-8 calcium fluorescence; vehicle wells 0%, saturating PEA agonist 100%; Q96RJ0;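 active = activation above the mean activation of all test compounds in the run plus 3 SD, cut at about 38% in these data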
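Signal – calcium-sensitive Fluo-8 signal, excitation 470-495, emission 515-575 nm · System – RD-HGA16 (CHO) cells co-expressing Gα16 and hTAAR1 · Incubation – 17-24 h seeding, 75 min 37 °C dye, 30 min RT · Compound dosing – 3 µM single concentration · Repeats – no replicates (n 1)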
TAAR1 antagonist: human TAAR1 antagonism; Q96RJ0; CHO RD-HGA16 TAAR1, Fluo-8 calcium fluorescence, antagonist; inhibition, % at 3 µM; 1.5% of 360,000 active;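 active = inhibition above a per-plate cutoff, the mean inhibition of test compounds on that plate plus 3 SD, cut at about 49% in these data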;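 note: 0% = DMSO plus EC80 beta-PEA response and 100% = DMSO alone without agonist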
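Test system: hTAAR1-expressing CHO RD-HGA16 cells, Gα16-coupled; Probe or stimulus: EC80 β-phenethylamine stimulus; Compound dosing: single nominal final test compound concentration of 3 µM; Timing: 140 s kinetic read after compound, 140 s after agonist; Signal: Fluo-8 calcium-sensitive fluorescence; Measure: % inhibition of agonist calcium response; Controls: DMSO and EC80 PEA controls.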
GPR7 antag: antagonists of human GPR7 (neuropeptides B/W receptor 1); inhibition, % at 4.4 µM; GPR7-expressing cells, fluorescence antagonist assay; P48145; 1.1% of 290,000 active; in the data active = inhibition above about 16%, passing the limit was not always enough;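 note: cells stimulated with the agonist NPW; 0% = agonist with vehicle and 100% = vehicle without agonist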
OX1R antag-2: blocks the human orexin 1 receptor; CHO/OX1R cells, Fluo-8 calcium fluorescence, orexin A; inhibition, % at 5 µM; 0.43% of 330,000 active; AID 434989;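 active = inhibition above its plate's threshold, mean inhibition of all tested compounds on the plate plus 3 SD, cut at about 37% in these data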;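 note: 0% = orexin A challenge wells and 100% = SB-334867-A antagonist wells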
CHO parental Ca: signal in parental CHO cells, OX1R antagonist counter-screen | parental CHO-K1, ATP-induced calcium, Fluo-8 fluorescence | inhibition, % at 5.6 µM | 0.63% of 330,000 active;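 active = inhibition above that plate's mean sample inhibition plus 3 SD, cut at about 26% in these data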;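 note: 0% = ATP-challenged DMSO wells and 100% = DMSO wells without ATP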
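Assay system – parental CHO cells · Reagent – ATP stimulus · Detection – intracellular calcium via Fluo-8 no-wash fluorescent dye · Evaluation – percent inhibition of ATP-evoked calcium rise, normalized to controls · Controls – ATP wells versus no-ATP DMSO wells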
GPR7 antag conf: confirmation of human GPR7 antagonists; shares compounds with GPR7 antag; 52% of 2,400 active; inhibition, % at 4.4 µM; GPR7-expressing cells, calcium fluorescence antagonist mode; in the data active = inhibition above about 24%;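 note: stimulated with the GPR7 agonist NPW; 0% = agonist plus vehicle and 100% = vehicle alone without agonist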
MCHR1 antagonist: antagonizes human MCHR1, a GPR7 antagonist counter-screen. shares compounds with GPR7 antag. MCHR1-expressing cells, fluorescence antagonist assay. inhibition, % at 4.4 µM. 62% of 2,400 active. AID 2148; in the data active = inhibition above about 22%;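 note: 0% = vehicle with agonist and 100% = vehicle without agonist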
* hit, by the source's call. This is a sample that favours compounds with a hit; in the whole collection about 4.6% have one here.

What do the screens show for `CCc1cccc(CC)c1NC(=O)CN1CC(C)SC1=NC1CCCCC1` (centres undefined)?
OX1R antag-1: 9.3; TAAR1 ag: 14.6; TAAR1 antagonist: -2.9; GPR7 antag: 38.5*; OX1R antag-2: -27.2; CHO parental Ca: -14.6; GPR7 antag conf: 54.8*; MCHR1 antagonist: 32.6*

How did COC(=O)[C@]12C[C@H](CC(=O)N3CCC(c4ccccc4)CC3)C(=O)N(Cc3ccccc3)C1=C[C@H](C1CCCC1)O[C@@H]2C do in these assays?
TAAR1 ag: -1.2; TAAR1 antagonist: -26.2

How did CC(Nc1nc(N2CCCCC2)nc2ccccc12)c1ccccc1 (centres undefined) do in these assays?
OX1R antag-1: 3.1; TAAR1 ag: 32.6; TAAR1 antagonist: 7.7; GPR7 antag: 24.3*; OX1R antag-2: -25.0; CHO parental Ca: -11.6; GPR7 antag conf: 30.3*; MCHR1 antagonist: 56.9*

How did S=C(NCc1ccccc1Cl)NC1CCCC1 do in these assays?
OX1R antag-1: 13.7; TAAR1 ag: 4.7; TAAR1 antagonist: -16.5; GPR7 antag: 21.1*; OX1R antag-2: -5.6; CHO parental Ca: -6.5; GPR7 antag conf: -3.6; MCHR1 antagonist: 19.1

What do the screens show for `COC(=O)CN1C(=S)N(C)C(=O)/C1=C/c1cccs1`?
OX1R antag-1: 9.2; TAAR1 ag: 0.2; TAAR1 antagonist: -17.7; GPR7 antag: 3.3; OX1R antag-2: -3.2; CHO parental Ca: 2.3

How did O=C(c1ccc(Cl)c(S(=O)(=O)N2CCCCCC2)c1)N1CCCCC1 do in these assays?
OX1R antag-1: 16.0; TAAR1 ag: 28.3; TAAR1 antagonist: 15.1; OX1R antag-2: -5.2; CHO parental Ca: 9.2; MCHR1 antagonist: 16.2

How did CCCCN(CCCC)CC(O)CN(c1cc([N+](=O)[O-])ccc1OC)S(=O)(=O)c1ccccc1 (centres undefined) do in these assays?
OX1R antag-1: 15.6; TAAR1 ag: 2.0; TAAR1 antagonist: -14.4; GPR7 antag: 36.2*; OX1R antag-2: -26.2; CHO parental Ca: -25.0; GPR7 antag conf: 41.0*; MCHR1 antagonist: 33.6*

How did CC(C)NC(=O)N(C)C[C@@H]1Oc2cc(Br)ccc2S(=O)(=O)N([C@@H](C)CO)C[C@H]1C do in these assays?
TAAR1 ag: 0.1; TAAR1 antagonist: 13.4

Results for CCOC(=O)c1c(-c2ccccc2)oc2ccc(OCC(O)CNCCN(C)C)cc12 (centres undefined) ?
OX1R antag-1: -0.9; TAAR1 ag: 2.8; TAAR1 antagonist: 15.9; GPR7 antag: 72.3*; OX1R antag-2: -21.6; CHO parental Ca: 4.8; GPR7 antag conf: 60.0*; MCHR1 antagonist: 69.3*

What do the screens show for `CCOCC(O)CNc1ccccc1` (centres undefined)?
OX1R antag-1: -0.4; TAAR1 ag: 4.2; TAAR1 antagonist: -15.4; GPR7 antag: -9.7; OX1R antag-2: 14.1; CHO parental Ca: -0.2

How did COc1ccccc1N(CC(=O)Nc1cccnc1)S(=O)(=O)c1ccccc1 do in these assays?
OX1R antag-1: 0.6; TAAR1 ag: 2.5; TAAR1 antagonist: 0.1; GPR7 antag: -9.1; OX1R antag-2: -43.2; CHO parental Ca: -17.5

Results for O=C(CN1C(=O)C2C3C=CC(C3)C2C1=O)NC1CCCc2ccccc21 (centres undefined) ?
OX1R antag-1: 7.0; TAAR1 ag: 4.4; TAAR1 antagonist: 2.9; GPR7 antag: 30.2*; OX1R antag-2: -12.7; CHO parental Ca: -14.9; GPR7 antag conf: -1.3; MCHR1 antagonist: 6.4

Results for Cc1ccc(CSc2nnc(-c3cccc(S(=O)(=O)N4CCOCC4)c3)n2CC(C)C)cc1 ?
OX1R antag-1: 7.6; TAAR1 ag: 6.5; TAAR1 antagonist: -0.1; GPR7 antag: 35.1*; OX1R antag-2: -19.6; CHO parental Ca: -10.5; GPR7 antag conf: 19.4; MCHR1 antagonist: 25.5*

How did CCn1c(C)nc2cc(N)ccc21 do in these assays?
OX1R antag-1: 23.7; TAAR1 ag: 1.0; TAAR1 antagonist: -6.8; GPR7 antag: 27.3*; OX1R antag-2: -14.5; CHO parental Ca: -8.6; GPR7 antag conf: -10.2; MCHR1 antagonist: 1.0
